This note sets out measurements from ChEMBL document CHEMBL5104104, “Inhibition of N-type calcium ion channels by tricyclic antidepressants - experimental and theoretical justification for their use for neuropathic pain” (RSC Med Chem, 2022).

SMILES strings stand for the structures.

Chain of Voltage-dependent N-type calcium channel subunit alpha-1B (Q00975 whole entry): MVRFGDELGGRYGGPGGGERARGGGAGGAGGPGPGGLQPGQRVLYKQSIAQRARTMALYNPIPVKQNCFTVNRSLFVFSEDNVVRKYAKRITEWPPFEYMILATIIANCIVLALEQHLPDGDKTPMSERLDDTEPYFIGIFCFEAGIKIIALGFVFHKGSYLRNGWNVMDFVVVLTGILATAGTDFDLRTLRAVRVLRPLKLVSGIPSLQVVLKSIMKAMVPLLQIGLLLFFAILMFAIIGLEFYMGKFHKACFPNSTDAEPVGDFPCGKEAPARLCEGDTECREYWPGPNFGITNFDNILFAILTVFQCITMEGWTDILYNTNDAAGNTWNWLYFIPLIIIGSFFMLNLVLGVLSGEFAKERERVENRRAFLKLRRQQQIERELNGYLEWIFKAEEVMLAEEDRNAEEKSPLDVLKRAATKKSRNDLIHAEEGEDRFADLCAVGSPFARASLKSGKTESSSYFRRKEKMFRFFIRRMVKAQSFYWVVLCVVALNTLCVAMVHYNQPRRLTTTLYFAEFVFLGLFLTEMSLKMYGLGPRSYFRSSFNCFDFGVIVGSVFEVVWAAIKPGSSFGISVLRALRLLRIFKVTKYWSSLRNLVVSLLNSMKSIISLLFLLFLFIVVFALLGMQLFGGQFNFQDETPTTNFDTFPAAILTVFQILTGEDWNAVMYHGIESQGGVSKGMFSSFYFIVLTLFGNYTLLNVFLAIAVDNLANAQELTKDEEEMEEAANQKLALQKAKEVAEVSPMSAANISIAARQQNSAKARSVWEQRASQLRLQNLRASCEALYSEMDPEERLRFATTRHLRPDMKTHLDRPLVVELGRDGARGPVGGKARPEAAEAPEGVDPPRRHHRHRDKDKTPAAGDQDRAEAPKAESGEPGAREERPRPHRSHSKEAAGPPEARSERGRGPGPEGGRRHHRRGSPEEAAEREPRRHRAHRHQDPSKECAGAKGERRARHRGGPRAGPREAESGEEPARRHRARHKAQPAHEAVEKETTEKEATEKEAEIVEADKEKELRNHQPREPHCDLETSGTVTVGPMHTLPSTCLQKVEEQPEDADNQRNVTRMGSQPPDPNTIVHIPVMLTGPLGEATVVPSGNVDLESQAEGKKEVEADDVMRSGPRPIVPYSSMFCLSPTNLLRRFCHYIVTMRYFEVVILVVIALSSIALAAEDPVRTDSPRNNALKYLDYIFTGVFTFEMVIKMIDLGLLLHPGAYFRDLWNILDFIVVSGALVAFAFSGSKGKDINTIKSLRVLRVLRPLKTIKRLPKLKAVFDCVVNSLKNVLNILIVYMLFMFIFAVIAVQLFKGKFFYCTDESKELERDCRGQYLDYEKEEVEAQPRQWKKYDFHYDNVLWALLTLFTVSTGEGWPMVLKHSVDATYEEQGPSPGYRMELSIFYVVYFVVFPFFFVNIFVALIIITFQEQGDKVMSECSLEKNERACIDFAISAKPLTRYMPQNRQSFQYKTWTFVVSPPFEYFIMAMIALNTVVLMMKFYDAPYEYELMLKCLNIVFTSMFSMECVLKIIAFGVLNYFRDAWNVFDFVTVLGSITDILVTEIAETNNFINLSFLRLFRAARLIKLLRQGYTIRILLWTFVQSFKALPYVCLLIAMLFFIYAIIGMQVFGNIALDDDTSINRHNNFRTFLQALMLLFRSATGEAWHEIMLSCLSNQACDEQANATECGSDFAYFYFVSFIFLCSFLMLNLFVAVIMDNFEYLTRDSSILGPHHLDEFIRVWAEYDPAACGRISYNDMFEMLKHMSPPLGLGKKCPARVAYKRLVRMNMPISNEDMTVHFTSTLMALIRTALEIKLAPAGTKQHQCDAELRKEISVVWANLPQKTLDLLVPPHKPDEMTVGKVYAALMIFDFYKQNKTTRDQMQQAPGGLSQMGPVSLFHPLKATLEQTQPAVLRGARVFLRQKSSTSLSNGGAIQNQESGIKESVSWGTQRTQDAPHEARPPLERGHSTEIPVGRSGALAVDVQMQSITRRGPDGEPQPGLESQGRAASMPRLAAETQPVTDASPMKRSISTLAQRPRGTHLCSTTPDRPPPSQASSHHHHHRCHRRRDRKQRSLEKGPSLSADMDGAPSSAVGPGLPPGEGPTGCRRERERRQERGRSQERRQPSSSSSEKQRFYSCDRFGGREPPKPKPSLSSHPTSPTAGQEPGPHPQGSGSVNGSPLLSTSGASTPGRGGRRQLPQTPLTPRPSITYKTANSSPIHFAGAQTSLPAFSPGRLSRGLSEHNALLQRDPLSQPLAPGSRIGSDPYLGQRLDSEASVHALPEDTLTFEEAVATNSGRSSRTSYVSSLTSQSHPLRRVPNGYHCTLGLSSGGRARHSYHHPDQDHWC

The target in the assay is Voltage-dependent N-type calcium channel subunit alpha-1B (Homo sapiens, UniProt Q00975). The experiment in a line: Inhibition of endogenous human CaV2.2 in human SH-SY5Y cells in presence of nifedipine by Calcium 4 dye based calcium influx fluorescence-imaging assay. The assay is classed as cell-based. An outline of the steps:
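SH-SY5Y neuroblastoma cells with endogenous Cav2.2, seeded 48 h before assay and loaded with Calcium 4 dye in HEPES buffer pH 7.4 with 0.1% BSA and 10 µM nifedipine (30 min, 37 °C). Compound preincubated 300 s. Channels then opened with 90 mM KCl plus 5 mM CaCl2, fluorescence read 300 s more. 3-fold serial dilutions from 100 µM (1% DMSO). IC50 from concentration–response curves, mean ± SEM, n = 3–5.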
Regarding `CN(C)CCC=C1c2ccccc2CCc2ccccc21` [AMITRIPTYLINE], the IC50 was 12 µM. As for `Clc1ccc2c(c1)C(N1CCNCC1)=Nc1ccccc1O2` [AMOXAPINE], the figure is 27 µM; as for `CN(C)CCCN1c2ccccc2CCc2ccc(Cl)cc21` [CLOMIPRAMINE], 9 µM; as for `CN(C)CCC=C1c2ccccc2C=Cc2ccccc21` [CYCLOBENZAPRINE], 10 µM. The result for `CNCCCN1c2ccccc2CCc2ccccc21` [DESIPRAMINE] reads 11 µM; that for `CN(C)CC/C=C1\c2ccccc2COc2ccccc21` [E-DOXEPIN], 18 µM; that for `CN(C)CCCN1c2ccccc2CCc2ccccc21` [IMIPRAMINE], 22 µM.

As for `CNCCCC12CCC(c3ccccc31)c1ccccc12` [MAPROTILINE], the IC50 was determined as 10 µM. The result for `CNCCC=C1c2ccccc2CCc2ccccc21` [NORTRIPTYLINE] reads 10 µM; that for `OCCN1CCN(CCCN2c3ccccc3C=Cc3ccccc32)CC1` [OPIPRAMOL], 24 µM. The result for `CC(CN1c2ccccc2Sc2ccccc21)N(C)C` (stereo not drawn) [PROMETHAZINE] reads 18 µM; that for `CNCCCC1c2ccccc2C=Cc2ccccc21` [PROTRIPTYLINE], 14 µM; that for `CC(CN(C)C)CN1c2ccccc2CCc2ccccc21` (stereo not drawn) [TRIMIPRAMINE], 11 µM.
